Shown are actives, neighbours in structure and some others; about 2.3% of the full set was active somewhere.
COUP-TFII inh – NR2F2 transcriptional activity inhibitors, primary screen, cell-based, luciferase reporter, HEK293T, luminescence; COUP transcription factor 2 (Homo sapiens), P24468; HEK293T NGFI-A luciferase reporter; inhibition, % at 8.6 µM; 370,000 compounds, 0.7% hits; AID 686940, 2013;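 active means inhibition above a per-plate cutoff, mean inhibition of test wells between control levels plus 3 SD, cut at about 38% in these data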;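 further: cells cotransfected with COUP-TFII expression vector driving the NGFI-A reporter; 0% = median of COUP-TF2 test wells and 100% = reporter-only cells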
Target sequence (P24468 whole entry, looked up): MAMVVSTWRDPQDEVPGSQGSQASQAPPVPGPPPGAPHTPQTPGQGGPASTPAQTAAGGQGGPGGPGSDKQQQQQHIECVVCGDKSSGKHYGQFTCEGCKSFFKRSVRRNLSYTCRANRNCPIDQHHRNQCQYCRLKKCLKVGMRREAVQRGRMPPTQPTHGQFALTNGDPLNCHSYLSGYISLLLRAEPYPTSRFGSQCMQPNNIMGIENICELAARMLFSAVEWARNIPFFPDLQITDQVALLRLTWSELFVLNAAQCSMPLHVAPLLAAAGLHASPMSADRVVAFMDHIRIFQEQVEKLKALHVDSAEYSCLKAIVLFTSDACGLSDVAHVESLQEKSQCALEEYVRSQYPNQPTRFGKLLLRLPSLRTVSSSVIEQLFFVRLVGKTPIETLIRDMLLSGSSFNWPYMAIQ
GalR3 antag – GalR3 antagonists in HEK293 cells, primary screen, cell-based, fluorescence readout; Galanin receptor type 3 (Homo sapiens), O60755; HEK293 GalR3-CNG cAMP membrane potential fluorescence; galR3 body fused to GalR1 C-terminus; inhibition, % at 3 µM; 360,000 compounds, 0.44% hits;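 active means inhibition above the screen-wide average plus 3 SD, cut at about 13% in these data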;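 further: forskolin and galanin both at EC90 stimulate the cells; cAMP rise reported by CNG channel membrane potential dye signal; 0% = forskolin plus galanin with DMSO and 100% = forskolin alone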
Target sequence (O60755 1-299 limits assumed): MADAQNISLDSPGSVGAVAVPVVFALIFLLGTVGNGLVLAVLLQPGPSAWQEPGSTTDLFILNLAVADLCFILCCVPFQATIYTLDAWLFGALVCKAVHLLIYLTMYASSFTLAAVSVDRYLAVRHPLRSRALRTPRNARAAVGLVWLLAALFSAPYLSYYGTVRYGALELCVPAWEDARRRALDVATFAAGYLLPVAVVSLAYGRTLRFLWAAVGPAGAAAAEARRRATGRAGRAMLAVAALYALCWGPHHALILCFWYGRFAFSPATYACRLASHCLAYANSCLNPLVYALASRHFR
NR2E3 ag-1 – inhibitors of NR2E3-RetCOR corepressor binding, primary screen, NR2E3 agonist project, biochemical, TR-FRET, GST-NR2E3, biotin-RetCOR. inhibition of corepressor binding, % at 4.78 µM. 1536-well. AID 2300, 2010. 320,000 compounds, 0.12% hits;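 active means percent inhibition above the cutoff of mean plus 3 SD of all tested compounds, set per screening campaign, cut at about 20% in these data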;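 further: 0% = DMSO wells and 100% = biotin wells as full block of FRET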
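System: GST-tagged NR2E3 plus biotinylated RetCOR corepressor; Amount: 1.35 nM GST-tagged NR2E3 final; Dosing: single nominal compound dose of 4.8 µM; Schedule: 5 h incubation at 4 °C; Technique: TR-FRET with europium anti-GST and streptavidin-D2, 340 nm excitation; Controls: biotin wells as high control, 0.6% DMSO wells as low control.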
CHT PAM – CHT positive allosteric modulators, primary screen, cell-based, membrane potential dye, choline EC20. CHT-expressing cells; stronger effect = higher value; LV-AA mutant CHT in HEK293 cells. B-score at 10 µM. 310,000 compounds, 0.49% hits. High affinity choline transporter 1 (Homo sapiens), Q9GZV3;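 active means initial fluorescence not abnormally high and integrated response B-score, plate-corrected, over 3 SD above library mean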
NR2E3 ag-2 – NR2E3 agonists in two-hybrid cells, primary screen, cell-based, luminescence, CHO-S, Gal4-NCOR/VP16-NR2E3 | Photoreceptor-specific nuclear receptor (Homo sapiens), Q9Y5X4 | luciferase | inhibition of corepressor binding, % at 3.98 µM | 360,000 compounds, 0.35% hits | AID 602229, 2012;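 active means inhibition above the mean of all tested compounds plus 3 SD, cut at about 70% in these data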;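 further: 0% = DMSO with NR2E3 transfected cells and 100% = cells lacking NR2E3 construct; higher means lower luciferase signal from less NR2E3 corepressor binding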
CHT inh – inhibitors of human choline transporter CHT; CHT-expressing cells, membrane potential dye, choline response; stronger effect = lower value; 310,000 compounds, 0.86% hits; High affinity choline transporter 1 (Homo sapiens), Q9GZV3; B-score at 10 µM;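 active means B-score over 3 SD under the library average, and starting fluorescence ratio not unusually high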;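 further: choline stimulus applied at its EC90 after an EC20 pre-addition; B-score computed on integrated fluorescence ratio after choline addition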
CHT act confirm – CHT activators, confirmation, cell-based, membrane potential dye, duplicate; CHT-expressing cells, membrane potential dye fluorescence (FDSS); % of choline EC20–EC90 response window; HEK293 expressing CHT LV-AA mutant; choline added at its EC20; 2,500 compounds, 91% hits; shares compounds with CHT PAM; activation, % at 10 µM;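 active means primary screen active, with duplicate mean activation above negative control mean plus 3 SD, cut at about 11% in these data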
HEK293 MP dye – membrane potential response in parental HEK293 cells, counter-screen for CHT activator project, cell-based, membrane potential dye; shares compounds with CHT PAM; membrane potential dye fluorescence (FDSS); measured after EC20 choline addition; ratio readout change at 10 µM, hits read low; 2,500 compounds, 62% hits; AID 623908, 2012;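 active means duplicate-averaged ratio beyond 3 SD from buffer wells, up or down, though filed actives are nearly all decreases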
NR2E3 ag conf – NR2E3 agonist confirmation in cells, cell-based, luminescence, CHO-S two-hybrid. shares compounds with NR2E3 ag-2. CHO-S mammalian two-hybrid NR2E3-NCOR, luciferase luminescence. inhibition, % at 3.98 µM. 2,300 compounds, 51% hits;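 active means average inhibition above a cutoff equal to the mean inhibition of all tested compounds plus one SD, cut at about 70% in these data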;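 further: 0% = DMSO in NR2E3 cells and 100% = DMSO in cells lacking NR2E3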
GAL4-VP16 luc – GAL4-VP16 reporter modulators, confirmation, counter-screen for NR2E3 agonist project, cell-based, luminescence, CHO-S, high throughput. inhibition, % at 3.98 µM. shares compounds with NR2E3 ag-2. AID 624379, 2012. 2,300 compounds, 29% hits. CHO-S GAL4-VP16 luciferase reporter;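 active means mean inhibition above a cutoff equal to the average over all tested compounds plus one standard deviation, cut at about 70% in these data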;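 further: luciferase from a UAS reporter driven by GAL4-VP16 transactivation; 0% = DMSO with VP16-transfected cells and 100% = DMSO with cells lacking VP16; higher means less reporter light so more repression of VP16 activity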
GalR3 antag conf – GalR3 antagonist hit confirmation, cell-based, fluorescence, triplicate; AID 652245, 2013; shares compounds with GalR3 antag; inhibition, % at 3 µM; 1,600 compounds, 59% hits; HEK293 GalR3 CNG cAMP biosensor, membrane potential fluorescence; galR3 fused to GalR1 carboxy tail; challenged with forskolin and galanin at EC90;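 active means inhibition above the primary screen's cutoff, the mean inhibition of all screened compounds plus 3 SD, cut at about 13% in these data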;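 further: 0% = forskolin plus galanin and 100% = forskolin alone with DMSO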
CNG parental – nonspecific cAMP agonists in parental HEK-CNG cells, counter-screen for GalR3 antagonist project, cell-based, fluorescence, high throughput. activation, % at 3 µM. AID 652268, 2013. HEK293-CNG parental cells, cAMP membrane potential fluorescence; normalised: DMSO wells 0%, forskolin wells 100%. shares compounds with GalR3 antag. 1,600 compounds, 10% hits; in the data active means activation above about 1.3%
Gal4-VP16 ctr – Gal4-VP16 luciferase reporter inhibitors, counter-screen for COUP-TFII antagonist project, cell-based, luminescence, HEK293; shares compounds with COUP-TFII inh; inhibition, % at 8.5 µM; 2,500 compounds, 25% hits; in the data active means inhibition above about 13%
COUP-TFII conf – NR2F2 transcriptional activity inhibitors, confirmation, cell-based, luciferase reporter, HEK293, triplicate. HEK293 NGFI-A luciferase reporter, luminescence. 2,500 compounds, 45% hits. inhibition, % at 8.5 µM. shares compounds with COUP-TFII inh;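 active means mean inhibition over three repeats above a set limit taken from the earlier primary screen, cut at about 38% in these data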;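 further: 100% = cells given the luciferase reporter alone without the COUP-TF2 vector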
* hit, by the source's call; i = inactive; / = not tested or not shown.

SMILES	COUP-TFII inh	GalR3 antag	NR2E3 ag-1	CHT PAM	NR2E3 ag-2	CHT inh	CHT act confirm	HEK293 MP dye	NR2E3 ag conf	GAL4-VP16 luc	others
COc1ccc(C2C(C(=O)Nc3ccc(C)c(C)c3)CCC(=O)N2c2ccc(OC)cc2)cc1 (stereo not given)	13.2	/	/	/	/	/	/	/	/	/
COc1ccc(Oc2c(Cl)cnn(-c3ccc(C(C)C)c(C)c3)c2=O)cc1	-21.4	/	/	/	/	/	/	/	/	/
Cn1c(=O)c2c(nc(N3CCOCC3)n2CCSc2ncccn2)n(C)c1=O	-7.0	/	1.6	8.62*	16.9	i	74.6*	-78.9*	/	/
COc1cnc(-c2ccccn2)nc1NC(C)C	1.7	-3.4	-1.5	7.81*	67.8	i	26.8*	-58.5*	38.2	-23.2
Cc1ccc(Cl)cc1-n1c(SCC(=O)NCCC2=CCCCC2)nc2n[nH]c(C)c2c1=N	1.1	-2.7	-0.6	i	-21.4	i	/	/	/	/
C=CS(=O)(=O)N(Cc1ccc(Cl)c(Cl)c1)C[C@@H](O)CO	/	/	/	/	52.4	/	/	/	17.6	20.7
CCCCNc1cc(C)nc(NCc2ccccc2)n1	/	/	-1.9	9.17*	82.6*	i	32.6*	i	94.1*	83.7*
CCCCn1c(CN(C)Cc2ccccc2)nc2c1c(=O)n(C)c(=O)n2C	40.3*	-5.0	-1.2	6.59*	17.7	i	0.2	i	/	/	Gal4-VP16 ctr=-1.9;COUP-TFII conf=23.4
O=C(NCc1cccnc1)/C(=C\c1ccc(-c2ccc(Cl)c(Cl)c2)o1)S(=O)(=O)c1ccccc1	16.8	5.6	0.9	6.68*	91.6*	i	13.6*	i	98.9*	35.5
CCCCN(CCCC)c1ccc(C(=O)c2ccccc2C(=O)O)c(O)c1	-5.8	-1.8	-0.6	i	49.6	i	/	/	8.8	33.0
C[n+]1ccc(/C=C/c2cccs2)cc1	6.3	-5.3	-3.0	i	10.6	i	61.6*	-41.8*	/	/
O=C(COC(=O)c1cc([N+](=O)[O-])ccc1N1CCOCC1)Nc1ccc(Cl)cn1	-10.2	-3.5	-1.1	6.83*	78.3*	i	20.2*	i	82.1*	27.6
COc1cc(OC)c2c(-c3ccccc3)cc(=O)oc2c1C(CCN1CCN(c2ccccc2)CC1)c1ccc(N(C)C)cc1 (stereo not given)	6.4	0.5	-2.5	i	10.3	i	/	/	/	/
COc1ccccc1N1CCN(C(c2ccccc2)c2nnnn2CCc2ccccc2)CC1 (stereo not given)	-8.9	-5.9	0.2	i	14.8	i	17.0*	i	/	/
N#Cc1cccc(NC(=O)OC2CC3CC2[C@H]2CCCCN2C3)c1 (stereo not given in full)	-15.8	/	/	/	/	/	/	/	/	/
CCCCCCCCCn1c2c(c(=N)c3c1CCC3)CCC2	/	/	0.7	10.9*	101.3*	i	81.8*	-61.3*	98.8*	91.7*
Oc1ccccc1N1CCN(C(=S)Nc2ccc(SC(F)F)cc2)CC1	8.5	-11.6	-2.2	i	20.3	i	/	/	/	/
COc1ccc(COC(=O)c2cc([N+](=O)[O-])ccc2N2CCOCC2)cc1F	-65.9	-10.9	-2.7	9.41*	48.4	i	67.1*	i	15.3	28.3
Cc1ccc(S(=O)(=O)N2CCN(c3ncccn3)CC2)cc1C	2.5	-5.8	3.1	i	5.7	i	/	/	/	/
Cc1ccc(-c2c[n+](Cc3cccc(Cl)c3)c3n2CCC3)cc1	38.2*	-2.6	3.6	7.96*	-22.3	i	55.8*	-39.6*	/	/	Gal4-VP16 ctr=3.6;COUP-TFII conf=8.1
CN(CC(=O)Nc1cccc(F)c1)C(=O)c1ccc(N2CCCCC2)c([N+](=O)[O-])c1	9.1	-6.5	5.5	i	52.9	i	/	/	54.4	48.7
CC1(C)CC(=O)C(N=Nc2ccc(Cl)cc2)=C(O)C1	4.9	-10.5	-1.6	i	5.8	i	/	/	/	/
Cc1oc(-c2ccc(Cl)cc2)nc1CN1CCCC(C(=O)N2CCOCC2)C1 (stereo not given)	-5.8	-5.8	1.8	i	17.8	i	/	/	/	/
C=CC[n+]1c(-c2ccc(Cl)cc2Cl)csc1Nc1ccc(NC(C)=O)cc1	29.9	-6.4	-2.8	13.8*	68.2	i	0.2	i	73.2*	56.4
COCCNC(=O)C1CCCN(C(=O)c2cc(C(C)(C)C)nn2C)CC1 (stereo not given)	7.5	-6.1	/	/	-4.6	/	/	/	/	/
O=C(c1ccoc1)N1CCN(c2cc(-c3ccco3)nc3cc(-c4ccco4)nn23)CC1	2.5	/	/	/	/	/	/	/	/	/

Screens as filed in PubChem.
